# Measurements from ChEMBL document CHEMBL1152918, “Simplexins A-I, eunicellin-based diterpenoids from the soft coral Klyxum simplex” (2009).
# The source made the active and inactive calls. The rule behind the calls is not given here.
# Tests used:
# Format in all cases: functional
# [1] = system: Daoy; assay: Cytotoxicity against human DaOY cells by MTT assay; details: read-out: ED50 (the source's name)
# [2] = system: MCF7; assay: Cytotoxicity against human MCF7 cells by MTT assay; details: read-out: ED50 (the source's name)
# [3] = system: HeLa; assay: Cytotoxicity against human HeLa cells by MTT assay; details: read-out: ED50 (the source's name)
# [4] = system: HEp-2; assay: Cytotoxicity against human Hep2 cells by MTT assay; details: read-out: ED50 (the source's name)
# [5] = system: RAW264.7; assay: Antiinflammatory activity against LPS-stimulated mouse RAW264.7 cells assessed as reduction in iNOS level at 10 uM relative to control; parameters: scale not given: the % may be the effect or the level left
# Summary of the method: (§1)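 Immunoblot measured iNOS and COX-2 protein levels in RAW264.7 macrophages stimulated with LPS and treated at 10 μM. Levels are expressed as a percentage of cells given LPS alone.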
# [6] = system: RAW264.7; assay: Antiinflammatory activity against LPS-stimulated mouse RAW264.7 cells assessed as reduction in COX-2 level at 10 uM relative to control; summary of the method: as §1
compound,measurement,setting,value
C=C1C[C@H]2O[C@H]([C@H]3[C@@H]2[C@](C)(OC(C)=O)CC[C@@H]3C(C)C)[C@](C)(OC(=O)CCC)CC[C@@H]1O [SIMPLEXIN A],EC50,[1],10.4 µg/mL
same,EC50,[2],12.1 µg/mL
same,EC50,[3],> 20 µg/mL
same,EC50,[4],12.1 µg/mL
same,Activity,[5],15.9%
same,Activity,[6],inactive
CCCC(=O)O[C@]1(C)CC[C@H](O)[C@@](C)(O)C[C@H]2O[C@@H]1[C@H]1[C@@H]2[C@](C)(OC(C)=O)CC[C@@H]1C(C)C [SIMPLEXIN B],EC50,[1],> 20 µg/mL
same,EC50,[2],> 20 µg/mL
same,EC50,[3],> 20 µg/mL
same,EC50,[4],> 20 µg/mL
CCCC(=O)O[C@H]1[C@H](C(C)C)[C@@H]2[C@@H]([C@H]3C[C@](C)(O)[C@@H](OC(C)=O)CC[C@@](C)(OC(=O)CCC)[C@@H]2O3)[C@](C)(O)[C@@H]1OC(C)=O [SIMPLEXIN C],EC50,[1],> 20 µg/mL
same,EC50,[2],> 20 µg/mL
same,EC50,[3],> 20 µg/mL
same,EC50,[4],> 20 µg/mL
CCCC(=O)O[C@H]1[C@H](C(C)C)[C@@H]2[C@@H]([C@H]3C[C@](C)(O)[C@@H](OC(=O)CCC)CC[C@@](C)(OC(=O)CCC)[C@@H]2O3)[C@](C)(O)[C@@H]1OC(C)=O [SIMPLEXIN D],EC50,[1],15.3 µg/mL
same,EC50,[2],14.5 µg/mL
same,EC50,[3],> 20 µg/mL
same,EC50,[4],> 20 µg/mL
same,Activity,[5],37.7%
same,Activity,[6],inactive
C=CC(=O)O[C@H]1CC[C@@](C)(OC(=O)CCC)[C@@H]2O[C@H](C[C@]1(C)O)[C@@H]1[C@H]2[C@@H](C(C)C)[C@H](OC(=O)CCC)[C@@H](OC(C)=O)[C@@]1(C)O [SIMPLEXIN E],EC50,[1],12.8 µg/mL
same,EC50,[2],7.19 µg/mL
same,EC50,[3],17.4 µg/mL
same,EC50,[4],10.7 µg/mL
same,Activity,[5],4.8%
same,Activity,[6],37.7%
CCCC(=O)O[C@]1(C)CC[C@H](OC(C)=O)[C@@](C)(O)C[C@H]2O[C@@H]1[C@@H]1[C@@H](C(C)C)[C@H](O)[C@@H](OC(C)=O)[C@@](C)(O)[C@@H]12 [SIMPLEXIN F],EC50,[1],> 20 µg/mL
same,EC50,[2],> 20 µg/mL
same,EC50,[3],> 20 µg/mL
same,EC50,[4],> 20 µg/mL
CC(=O)O[C@H]1CC[C@@](C)(OC(C)=O)[C@@H]2O[C@H](C[C@]1(C)O)[C@@H]1[C@H]2[C@@H](C(C)C)[C@H](O)C[C@@]1(C)OC(C)=O [SIMPLEXIN I],EC50,[1],> 20 µg/mL
same,EC50,[2],> 20 µg/mL
same,EC50,[3],> 20 µg/mL
same,EC50,[4],> 20 µg/mL
